How the values were obtained:
Assay type in all cases: functional, Leukemia cell
[1] = Induction of erythroid differentiation in DBA/2J mouse Friend erythroleukemia cells assessed as concentration required for maximum proportion of benzidine positive cells after 6 days
In short: (§1)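 Log-phase Friend leukemia cells seeded at 10⁵ cells/mL in DMEM + 10% fetal calf serum, 37 °C, 10% CO₂. Compound added at seeding over a range of concentrations with twofold steps, in two separate experiments. Water-insoluble agents were dissolved in 50% ethanol or acetone. Me₂SO (210 mM) was the positive control. Benzidine-positive cells were scored on day 6 with benzidine peroxide stain.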

[2] = Induction of erythroid differentiation in DBA/2J mouse Friend erythroleukemia cells assessed as cell growth after 3 days relative to control; design: concentration or dose not given beside the values
In short: (§2)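 Cells were seeded at 10⁵ cells/mL with compound added at seeding, in two separate experiments using twofold concentration steps. Incubation was at 37 °C. Cell number was counted with a Coulter counter on day 3, and cell counts were also taken on day 6. Growth is expressed as a percentage of untreated control cultures.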

[3] = Induction of erythroid differentiation in DBA/2J mouse Friend erythroleukemia cells assessed as benzidine positive cells after 6 days relative to control; design: concentration or dose not given beside the values; in short: as §1
[4] = Induction of erythroid differentiation in DBA/2J mouse Friend erythroleukemia cells assessed as hemoglobin level per 10^7 cells after 3 to 6 days relative to control
In short: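 On day 6, cultures that contained benzidine-positive cells were centrifuged at 350g for 10 min. Cells were washed twice in phosphate-buffered 0.9% NaCl, pH 7.4, then sonicated. Total hemoglobin was measured from absorbance at 515 nm after the lysate was incubated with benzidine, and expressed per 10⁷ cells. Cells had been seeded at 10⁵ cells/mL with compound added at seeding, 37 °C.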

[5] = Induction of erythroid differentiation in DBA/2J mouse Friend erythroleukemia cells assessed as cell growth after 6 days relative to control; design: concentration or dose not given beside the values; in short: as §2

Structure (SMILES)	Activity [1]	Activity [2]	Activity [3]	Activity [4]	Activity [5]
CC(=O)Nc1cccnc1	8 mM	58%	43%	14.4 µg	95%
CC(=O)Nc1ccccn1	2 mM	65%	72%	30.6 µg	95%
Cn1ccccc1=O	2 mM	23%	74%	–	95%
CC(=O)Nc1cccc(NC(C)=O)n1	4 mM	80%	28%	8.6 µg	95%
[O-][n+]1ccc(-c2ccccc2)cc1	0.4 mM	26%	<1%	<0.5 µg	95%
CC(=O)NCc1ccccn1	15 mM	36%	68%	30 µg	95%
CC(=O)NCCc1ccccn1	10 mM	33%	60%	28 µg	95%
CC(=O)Nc1cc(-c2ccccc2)ccn1	0.04 mM	21%	8%	–	95%
CC(=O)Nc1cccc[n+]1[O-]	10 mM	74%	43%	22.6 µg	95%
CC(=O)Nc1ccc[n+]([O-])c1	10 mM	74%	35%	15.6 µg	95%
CC(=O)Nc1cc(-c2ccccc2)cc[n+]1[O-]	1 mM	17%	17%	12.2 µg	95%
CC(=O)Nc1cccc(=O)n1C	16 mM	55%	73%	22.2 µg	95%
CC(=O)Nc1ccc(=O)n(C)c1	2 mM	91%	67%	33.8 µg	95%
CC(=O)Nc1ccc(=O)[nH]c1	1 mM	26%	16%	–	95%
CC(=O)Nc1cccc(=O)[nH]1	2 mM	22%	4%	–	95%
Oc1ccccn1	8.6 mM	11%	26%	–	95%
C[S+](C)[O-] [DIMETHYL SULFOXIDE]	210 mM	60%	80%	31.2 µg	–
